Results from ChEMBL document CHEMBL1121884, “Piperazinylquinoxalines with central serotoninmimetic activity” (1981).
Active and inactive are the calls of the source. No cut-off for these calls is given here.

Assays:
[1] = target: T1, Serotonin (5-HT) receptor (Rattus norvegicus) (UniProt P35563+P35365+P32305+P31388+Q9JJ16+P28564+P30994+Q62758+P08909+P14842+P30940+P35364+P19327+P28565); assay: (§1) Ability to elicit head twitches in rats (a serotonin mimetic response); format: functional; set-up: concentration or dose not given beside the values
Method in brief: (§2)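 Female Sprague-Dawley rats (150-250 g), compound given ip in 1% methylcellulose vehicle, dose as base weight; quantal scoring of rats showing at least one head twitch during a 2-min observation beginning 30 min after dosing; usually six rats per dose level; vehicle controls run.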

[2] = target: T1, Serotonin (5-HT) receptor (Rattus norvegicus); assay: as §1; format: functional; set-up: concentration or dose not given beside the values; method in brief: as §2; remark: listed apart in the source
Rattus norvegicus [3] = assay: Ability to elicit head twitches in rats a response characteristic of a serotonin mimetic action in the central nervous system after 40 mg/kg of ip administration; Animals succumbed; format: functional, organism-based; set-up: dose 40 mg/kg; method in brief: as §2
Rattus norvegicus [4] = assay: Serotonin neuronal reuptake blocking activity was determined by the antagonism of the head twitch response induced in rats with p-chloromethamphetamine (PCMA) after 40 mg/kg of ip administration; Animals succumbed; format: functional, organism-based; set-up: dose 40 mg/kg
Method in brief: (§3)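 Female Sprague-Dawley rats (150-250 g) dosed ip with compound (1% methylcellulose vehicle, dose as base weight), then p-chloromethamphetamine 6.0 mg/kg ip 1 h later; head twitches observed 30 min after PCMA; scored as rats not twitching; usually six rats per dose; ED50 = dose antagonizing PCMA head twitch in 50% of animals, with 95% confidence limits.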

[5] = target: Sodium-dependent serotonin transporter (Rattus norvegicus) (UniProt P31652); assay: (§4) Serotonin neuronal reuptake blocking activity was determined by the antagonism of the head twitch response induced by treatment of rats; format: functional; set-up: concentration or dose not given beside the values; method in brief: as §3
Sodium-dependent serotonin transporter (Rattus norvegicus), sequence (P31652 whole entry): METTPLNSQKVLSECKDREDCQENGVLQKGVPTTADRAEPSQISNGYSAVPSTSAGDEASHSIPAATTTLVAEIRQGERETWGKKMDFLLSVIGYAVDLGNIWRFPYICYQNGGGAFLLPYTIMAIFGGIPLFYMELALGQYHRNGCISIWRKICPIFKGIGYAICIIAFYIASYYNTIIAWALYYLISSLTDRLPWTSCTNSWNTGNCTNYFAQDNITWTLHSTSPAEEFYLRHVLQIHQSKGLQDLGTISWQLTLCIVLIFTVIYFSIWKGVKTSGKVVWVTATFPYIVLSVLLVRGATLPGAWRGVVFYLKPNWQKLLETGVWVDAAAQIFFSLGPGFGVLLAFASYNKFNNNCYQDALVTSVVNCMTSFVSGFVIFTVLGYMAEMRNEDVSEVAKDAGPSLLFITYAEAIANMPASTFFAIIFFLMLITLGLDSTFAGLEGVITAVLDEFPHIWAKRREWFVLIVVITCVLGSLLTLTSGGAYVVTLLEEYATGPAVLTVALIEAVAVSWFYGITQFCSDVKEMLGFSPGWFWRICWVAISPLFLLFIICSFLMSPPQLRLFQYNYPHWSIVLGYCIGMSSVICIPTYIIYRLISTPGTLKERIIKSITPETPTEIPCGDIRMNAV

[6] = target: Sodium-dependent serotonin transporter (Rattus norvegicus) (UniProt P31652); assay: as §4; format: functional; set-up: concentration or dose not given beside the values; method in brief: as §3; remark: listed apart in the source
Rattus norvegicus [7] = assay: Ability to elicit head twitches in rats a response characteristic of a serotonin mimetic action in the central nervous system after 9 mg/kg of ip administration; format: functional; settings: route intraperitoneal; method in brief: as §2
Rattus norvegicus [8] = assay: Ability to elicit head twitches in rats a response characteristic of a serotonin mimetic action in the central nervous system was measured after 3 mg/kg of ip administration; format: functional; settings: route intraperitoneal; method in brief: as §2
Rattus norvegicus [9] = assay: Serotonin neuronal reuptake blocking activity was determined by the antagonism of the head twitch response induced in rats with p-chloromethamphetamine (PCMA) after 9 mg/kg of ip administration; format: functional; settings: route intraperitoneal; method in brief: as §3
Rattus norvegicus [10] = assay: Ability to elicit head twitches in rats a response characteristic of a serotonin mimetic action in the central nervous system was measured after 1.0 mg/kg of ip administration; format: functional; settings: route intraperitoneal; method in brief: as §2
Rattus norvegicus [11] = assay: Serotonin neuronal reuptake blocking activity was determined by the antagonism of the head twitch response induced by treatment of rats with p-chloromethamphetamine (PCMA) after 3 mg/kg of ip administration; format: functional; settings: route intraperitoneal; method in brief: as §3
Rattus norvegicus [12] = assay: Serotonin neuronal reuptake blocking activity was determined by the antagonism of the head twitch response induced by treatment of rats with p-chloromethamphetamine (PCMA) after 1 mg/kg of ip administration; format: functional; settings: route intraperitoneal; method in brief: as §3
[13] = target: T1, Serotonin (5-HT) receptor (Rattus norvegicus); assay: as §1; format: functional; set-up: concentration or dose not given beside the values; method in brief: as §2; remark: listed apart in the source
[14] = target: Sodium-dependent serotonin transporter (Rattus norvegicus) (UniProt P31652); assay: Serotonin neuronal reuptake blocking activity was determined by the antagonism of the head twitch response induced in rats; format: functional; set-up: concentration or dose not given beside the values; method in brief: as §3
Rattus norvegicus [15] = organism: Rattus norvegicus; assay: ED50 value expresses the inhibition of serotonin reuptake in rat.; format: functional; settings: Rattus norvegicus; method in brief: as §3
Rattus norvegicus [16] = assay: Ability to elicit head twitches in rats a response characteristic of a serotonin mimetic action in the central nervous system after 6 mg/kg of ip administration; format: functional; settings: route intraperitoneal; method in brief: as §2
Rattus norvegicus [17] = assay: Ability to elicit head twitches in rats a response characteristic of a serotonin mimetic action in the central nervous system was measured after 2 mg/kg of ip administration; format: functional; settings: route intraperitoneal; method in brief: as §2
Rattus norvegicus [18] = assay: Ability to elicit head twitches in rats a response characteristic of a serotonin mimetic action in the central nervous system was measured after 0.67 mg/kg of ip administration; format: functional; settings: route intraperitoneal; method in brief: as §2
Rattus norvegicus [19] = assay: Ability to elicit head twitches in rats a response characteristic of a serotonin mimetic action in the central nervous system was measured after 3 mg/kg of ip administration; 11/36; format: functional; settings: route intraperitoneal; method in brief: as §2
Rattus norvegicus [20] = assay: Serotonin neuronal reuptake blocking activity was determined by the antagonism of the head twitch response induced by treatment of rats with p-chloromethamphetamine (PCMA) after 1.0 mg/kg of ip administration; 5/36; format: functional; settings: route intraperitoneal; method in brief: as §3
Rattus norvegicus [21] = assay: Serotonin neuronal reuptake blocking activity was determined by the antagonism of the head twitch response induced in rats with p-chloromethamphetamine (PCMA) after 9 mg/kg of ip administration; 24/36; format: functional; settings: route intraperitoneal; method in brief: as §3
Rattus norvegicus [22] = assay: Serotonin neuronal reuptake blocking activity was determined by the antagonism of the head twitch response induced by treatment of rats with p-chloromethamphetamine (PCMA) after 3 mg/kg of ip administration; 13/36; format: functional; settings: route intraperitoneal; method in brief: as §3
Rattus norvegicus [23] = assay: Ability to elicit head twitches in rats a response characteristic of a serotonin mimetic action in the central nervous system was measured after 1 mg/kg of ip administration; 5/36; format: functional; settings: route intraperitoneal; method in brief: as §2
Rattus norvegicus [24] = assay: Ability to elicit head twitches in rats a response characteristic of a serotonin mimetic action in the central nervous system after 20 mg/kg of ip administration; format: functional; settings: route intraperitoneal; method in brief: as §2
Rattus norvegicus [25] = assay: Ability to elicit head twitches in rats a response characteristic of a serotonin mimetic action in the central nervous system was measured after 1.2 mg/kg of ip administration; format: functional; settings: route intraperitoneal; method in brief: as §2
Rattus norvegicus [26] = assay: Ability to elicit head twitches in rats a response characteristic of a serotonin mimetic action in the central nervous system was measured after 5 mg/kg of ip administration; format: functional; settings: route intraperitoneal; method in brief: as §2
Rattus norvegicus [27] = assay: Serotonin neuronal reuptake blocking activity was determined by the antagonism of the head twitch response induced in rats with p-chloromethamphetamine (PCMA) after 40 mg/kg of ip administration; format: functional; settings: route intraperitoneal
Method in brief: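 Female Sprague-Dawley rats (150-250 g) dosed ip with compound in 1% methylcellulose vehicle. p-Chloromethamphetamine 6.0 mg/kg ip was given 1 h later, and head movements were observed 30 min after that. Scored as number of rats not showing head twitches. Six rats per dose unless otherwise noted. Doses expressed as base weight.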

| Compound | Activity [1] | Activity [2] | PCMA antagonism [5] | PCMA antagonism [6] | Activity [13] | PCMA antagonism [14] | other results |
| --- | --- | --- | --- | --- | --- | --- | --- |
| c1ccc2nc(N3CCNCC3)cnc2c1 | 9 | 12 | 2 | 2 |  |  | Activity (Rattus norvegicus [3]): Active; PCMA antagonism (Rattus norvegicus [4]): Active |
| CN1CCN(c2cnc3cc(Cl)ccc3n2)CC1.Cl |  |  |  |  |  |  | Activity (Rattus norvegicus [7]): 1; Activity (Rattus norvegicus [8]): 1; PCMA antagonism (Rattus norvegicus [9]): 4; Activity (Rattus norvegicus [10]): 0; PCMA antagonism (Rattus norvegicus [11]): 2; PCMA antagonism (Rattus norvegicus [12]): 2 |
| Cl.Clc1ccc2nc(N3CCNCC3)cnc2c1 | 1 | 0 | 6 | 4 | 2 | 6 | ED50 (Rattus norvegicus [15]): 0.5 mg/kg |
| Oc1ccc2nc(N3CCNCC3)cnc2c1 | 0 | 0 | 0 |  | 1 | 2 |  |
| COc1ccc2ncc(N3CCNCC3)nc2c1 |  |  |  |  |  |  | Activity (Rattus norvegicus [16]): 6; Activity (Rattus norvegicus [17]): 5; Activity (Rattus norvegicus [18]): 1 |
| N#Cc1ccc2nc(N3CCNCC3)cnc2c1 |  |  |  |  |  |  | Activity (Rattus norvegicus [19]): 11; PCMA antagonism (Rattus norvegicus [20]): 5; PCMA antagonism (Rattus norvegicus [21]): 24; PCMA antagonism (Rattus norvegicus [22]): 13; Activity (Rattus norvegicus [23]): 5 |
| Oc1nc2ccccc2nc1N1CCNCC1 | 2 | 6 |  |  | 0 | 1 |  |
| CN(C)CCn1c(=O)c(N2CCNCC2)nc2ccccc21 | 1 | 0 | 0 | 2 | 1 | 0 |  |
| Cl.Clc1nc2ccccc2nc1N1CCNCC1 |  |  |  |  |  |  | Activity (Rattus norvegicus [24]): 1; Activity (Rattus norvegicus [25]): 2; Activity (Rattus norvegicus [26]): 3 |
| Cl.FC(F)(F)c1ccc2nc(N3CCNCC3)c(Sc3ccccc3)nc2c1 | 2 | 2 | 0 | 1 | 0 |  | PCMA antagonism (Rattus norvegicus [27]): 0 |
| Fc1cccc2nc(N3CCNCC3)cnc12 | 6 | 6 |  |  |  |  |  |
| O=[N+]([O-])c1ccc2nc(N3CCNCC3)cnc2c1 | 4 | 2 | 6 | 5 | 2 | 5 |  |
| O=C(O)C1CN(c2cnc3ccccc3n2)CCN1 (configuration not stated) | 2 | 1 | 0 | 0 | 0 | 0 |  |
| Fc1cccc2ncc(N3CCNCC3)nc12 | 1 | 6 | 1 | 0 |  |  | Activity (Rattus norvegicus [3]): Active; PCMA antagonism (Rattus norvegicus [4]): Active |
| Nc1nc2ccccc2nc1N1CCNCC1 | 2 | 3 | 1 | 1 | 6 | 0 |  |
| O=C1CN(c2cnc3ccccc3n2)CCN1 | 0 | 0 |  |  | 3 |  |  |
| [O-][n+]1cc(N2CCNCC2)nc2ccccc21 | 6 | 6 |  |  |  |  |  |
